Laboratory results taken from ChEMBL document CHEMBL1127551, “(6,7-Diaryldihydropyrrolizin-5-yl)acetic acids, a novel class of potent dual inhibitors of both cyclooxygenase and 5-lipoxygenase” (J Med Chem, 1994).
Each block holds one compound with its values, some of them ahead of it.

Legend:
[1] = molecular target: T1, Arachidonate 5-lipoxygenase (Bos taurus, UniProt Q9BEG3); experiment: Inhibition of 5-lipoxygenase in bovine PMNL cell assay.; assay type: cell-based
T1 sequence (Q9BEG3 whole entry): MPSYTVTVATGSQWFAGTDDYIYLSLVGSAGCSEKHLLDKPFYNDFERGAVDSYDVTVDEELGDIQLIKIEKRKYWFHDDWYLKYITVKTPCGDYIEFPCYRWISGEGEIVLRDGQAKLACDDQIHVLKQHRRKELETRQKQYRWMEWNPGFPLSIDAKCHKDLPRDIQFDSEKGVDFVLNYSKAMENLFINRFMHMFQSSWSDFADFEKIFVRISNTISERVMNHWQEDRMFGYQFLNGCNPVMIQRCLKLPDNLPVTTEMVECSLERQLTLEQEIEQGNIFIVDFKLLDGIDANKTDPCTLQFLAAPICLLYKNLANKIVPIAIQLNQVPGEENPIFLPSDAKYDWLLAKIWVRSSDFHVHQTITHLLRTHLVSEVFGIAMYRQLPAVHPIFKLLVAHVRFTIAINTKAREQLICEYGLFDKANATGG
In short: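 Intact polymorphonuclear leukocytes isolated from fresh bovine blood by ficoll gradient centrifugation. Cells incubated with test compound, then stimulated with Ca-ionophore A 23187. IC50 taken as the average of at least two determinations.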

Cyclooxygenase = molecular target: T2, Cyclooxygenase (Bos taurus, UniProt O62664+O62698); experiment: Inhibition of Prostaglandin G/H synthase in bovine thrombocyte intact cell assay.
T2 sequence (O62664 whole entry): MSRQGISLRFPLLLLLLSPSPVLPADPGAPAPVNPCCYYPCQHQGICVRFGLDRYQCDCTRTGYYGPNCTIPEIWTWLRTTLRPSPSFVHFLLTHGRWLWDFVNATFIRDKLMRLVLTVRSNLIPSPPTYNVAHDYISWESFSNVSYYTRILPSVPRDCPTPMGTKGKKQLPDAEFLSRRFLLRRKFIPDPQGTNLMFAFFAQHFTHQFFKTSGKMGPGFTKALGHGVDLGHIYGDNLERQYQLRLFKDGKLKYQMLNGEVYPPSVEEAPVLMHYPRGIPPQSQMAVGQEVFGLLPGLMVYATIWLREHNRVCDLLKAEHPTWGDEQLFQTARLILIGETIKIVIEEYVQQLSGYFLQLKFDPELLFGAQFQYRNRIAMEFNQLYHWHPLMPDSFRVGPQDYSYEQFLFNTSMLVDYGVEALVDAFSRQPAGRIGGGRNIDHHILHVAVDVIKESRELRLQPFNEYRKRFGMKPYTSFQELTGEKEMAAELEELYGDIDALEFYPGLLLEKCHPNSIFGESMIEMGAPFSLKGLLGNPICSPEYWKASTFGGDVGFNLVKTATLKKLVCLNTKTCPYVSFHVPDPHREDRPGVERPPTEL
T2 sequence (O62698 whole entry): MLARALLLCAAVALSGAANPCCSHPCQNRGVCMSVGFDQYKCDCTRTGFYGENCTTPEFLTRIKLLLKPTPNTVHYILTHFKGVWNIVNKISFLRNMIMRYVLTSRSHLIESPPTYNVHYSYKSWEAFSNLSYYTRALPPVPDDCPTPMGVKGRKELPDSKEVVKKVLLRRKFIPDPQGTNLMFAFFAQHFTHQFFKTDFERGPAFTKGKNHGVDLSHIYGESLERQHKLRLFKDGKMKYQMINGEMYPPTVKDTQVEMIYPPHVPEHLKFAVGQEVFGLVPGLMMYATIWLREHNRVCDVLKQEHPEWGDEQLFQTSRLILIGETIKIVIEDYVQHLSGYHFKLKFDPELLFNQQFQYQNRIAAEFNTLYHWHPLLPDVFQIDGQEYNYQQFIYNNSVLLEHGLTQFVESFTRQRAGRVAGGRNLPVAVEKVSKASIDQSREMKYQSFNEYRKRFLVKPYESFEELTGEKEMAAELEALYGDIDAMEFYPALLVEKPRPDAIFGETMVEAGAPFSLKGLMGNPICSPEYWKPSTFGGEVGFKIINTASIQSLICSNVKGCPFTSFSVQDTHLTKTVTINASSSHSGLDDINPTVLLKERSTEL
In short: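 Intact thrombocytes isolated from fresh bovine blood by ficoll gradient centrifugation. Cells incubated with test compound, then stimulated with Ca-ionophore A 23187. IC50 taken as the average of at least two determinations.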

[2] = molecular target: T3, Polyunsaturated fatty acid 5-lipoxygenase (Homo sapiens, UniProt P09917); experiment: Inhibition of human 5-lipoxygenase in human cells; assay type: cell-based
T3 sequence (P09917 whole entry): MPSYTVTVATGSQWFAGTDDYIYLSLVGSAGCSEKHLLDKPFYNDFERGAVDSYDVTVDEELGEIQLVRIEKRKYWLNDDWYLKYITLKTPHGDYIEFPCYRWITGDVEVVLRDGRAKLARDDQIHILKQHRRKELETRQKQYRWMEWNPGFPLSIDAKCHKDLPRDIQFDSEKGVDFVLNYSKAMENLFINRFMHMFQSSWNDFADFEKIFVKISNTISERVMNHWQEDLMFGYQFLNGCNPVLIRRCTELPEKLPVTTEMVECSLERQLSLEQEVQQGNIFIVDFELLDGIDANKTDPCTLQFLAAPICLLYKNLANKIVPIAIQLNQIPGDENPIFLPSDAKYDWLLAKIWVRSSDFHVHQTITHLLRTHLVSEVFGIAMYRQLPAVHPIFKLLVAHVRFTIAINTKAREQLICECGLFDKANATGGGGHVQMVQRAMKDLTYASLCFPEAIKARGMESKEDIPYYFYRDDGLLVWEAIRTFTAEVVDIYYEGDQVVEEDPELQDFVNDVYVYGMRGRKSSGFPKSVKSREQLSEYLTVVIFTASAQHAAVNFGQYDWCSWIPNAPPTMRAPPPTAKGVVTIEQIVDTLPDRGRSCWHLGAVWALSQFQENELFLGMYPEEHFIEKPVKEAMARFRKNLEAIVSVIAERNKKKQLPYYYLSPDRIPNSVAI
In short: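 Intact PMNL isolated by Ficoll gradient centrifugation from fresh human blood; cells incubated with test compound, then stimulated with Ca-ionophore A 23187; 5-LO inhibition expressed as IC50.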

Structure (SMILES): CC1(C)Cc2c(-c3ccccc3)c(-c3ccc(Cl)cc3Cl)c(CC(=O)O)n2C1
IC50 [1]: 2.1 µM
IC50 (Cyclooxygenase): 18 µM

Structure (SMILES): CC1(C)Cc2c(-c3ccccc3)c(-c3ccc(Cl)c(Cl)c3Cl)c(CC(=O)O)n2C1
IC50 [1]: 1.8 µM
IC50 (Cyclooxygenase): 12 µM

Structure (SMILES): CC1(C)Cc2c(-c3ccccc3)c(-c3ccc(Cl)c(Cl)c3)c(CC(=O)O)n2C1
IC50 [1]: 1.7 µM
IC50 (Cyclooxygenase): 4.5 µM

Structure (SMILES): CC1(C)Cc2c(-c3ccccc3)c(-c3ccccc3Cl)c(CC(=O)O)n2C1
IC50 [1]: 4.4 µM
IC50 (Cyclooxygenase): 61 µM

Structure (SMILES): CC1(C)Cc2c(-c3ccccc3)c(-c3cc(Cl)ccc3Cl)c(CC(=O)O)n2C1
IC50 [1]: 4.3 µM
IC50 (Cyclooxygenase): 12 µM

Structure (SMILES): CC1(C)Cc2c(-c3ccccc3)c(-c3ccccc3)c(CC(=O)O)n2C1
IC50 [1]: 4 µM
IC50 (Cyclooxygenase): 0.1 µM

Structure (SMILES): CC1(C)Cc2c(-c3ccccc3)c(-c3ccc(Oc4ccccc4)cc3)c(CC(=O)O)n2C1
IC50 [1]: 1.6 µM
IC50 (Cyclooxygenase): 2 µM

The remaining lines, values ahead:

IC50 [1]: 1.7 µM
IC50 (Cyclooxygenase): 3.6 µM
Structure (SMILES): CC1(C)Cc2c(-c3ccccc3)c(-c3cccc(Cl)c3)c(CC(=O)O)n2C1

IC50 [1]: 7.7 µM
IC50 (Cyclooxygenase): 1.6 µM
Structure (SMILES): CC1(C)Cc2c(-c3ccccc3)c(-c3ccc(O)cc3)c(CC(=O)O)n2C1

IC50 [1]: 5.2 µM
IC50 (Cyclooxygenase): 3.4 µM
Structure (SMILES): CC1(C)Cc2c(-c3ccc(Cl)cc3)c(-c3ccccc3)c(CC(=O)O)n2C1

IC50 [1]: 0.18 µM
IC50 [2]: 0.23 µM
IC50 (Cyclooxygenase): 0.21 µM
Structure (SMILES): CC1(C)Cc2c(-c3ccccc3)c(-c3ccc(Cl)cc3)c(CC(=O)O)n2C1 [LICOFELONE]

IC50 [1]: 1.6 µM
IC50 (Cyclooxygenase): 2 µM
Structure (SMILES): O=C(O)Cc1c(-c2ccc(Cl)cc2)c(-c2ccccc2)c2n1CCC2

IC50 [1]: 0.24 µM
IC50 (Cyclooxygenase): 0.1 µM
Structure (SMILES): COc1ccc(-c2c(-c3ccccc3)c3n(c2CC(=O)O)CC(C)(C)C3)cc1

IC50 [1]: 6 µM
IC50 (Cyclooxygenase): 1 µM
Structure (SMILES): CC1(C)Cc2c(-c3ccccc3)c(-c3ccc(N)cc3)c(CC(=O)O)n2C1

IC50 [1]: > 10 µM
IC50 (Cyclooxygenase): 3.2 µM
Structure (SMILES): CC1(C)Cc2c(-c3ccccc3)c(-c3ccc(F)cc3)c(CC(=O)O)n2C1

IC50 [1]: 10 µM
IC50 (Cyclooxygenase): 0.8 µM
Structure (SMILES): CC(=O)Nc1ccc(-c2c(-c3ccccc3)c3n(c2CC(=O)O)CC(C)(C)C3)cc1

IC50 [1]: 1.5 µM
IC50 (Cyclooxygenase): 0.03 µM
Structure (SMILES): CC1(C)Cc2c(-c3ccccc3)c(-c3ccc([N+](=O)[O-])cc3)c(CC(=O)O)n2C1

IC50 [1]: 0.18 µM
IC50 (Cyclooxygenase): 20 µM
Structure (SMILES): CC1(C)Cc2c(-c3ccccc3)c(-c3ccc(C(C)(C)C)cc3)c(CC(=O)O)n2C1
